In one assay the test system is SNB-75. Briefly: Growth inhibition of human SNB75 cells assessed as cell growth at 10 uM after 48 hrs by sulforhodamine B assay. It counts as functional. Particulars: SNB-75, 48 h, read-out: Activity. The essentials:
(§1)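 Single-dose NCI-60 test at 10 µM. Cells were grown in RPMI 1640 with 5% FBS and 2 mM L-glutamine, preincubated 24 h, with T0 plates TCA-fixed. Exposure was 48 h at 37 °C, 5% CO2. Cells were fixed with cold TCA (final 10%, 4 °C, 60 min), stained with SRB and read at 515 nm. Percent growth was taken relative to T0 and untreated control; negative values denote cell kill.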
For orientation: Sulforhodamine B stains cellular protein and so reports cell mass.

The next assay deals with SK-OV-3. The experiment in a line: Growth inhibition of human SKOV3 cells assessed as cell growth at 10 uM after 48 hrs by sulforhodamine B assay. Particulars: SK-OV-3, 48 h, read-out: Activity. In kind it is functional. The essentials: as §1
Another assay has as its system U-251. The experiment in a line: Growth inhibition of human U251 cells after 48 hrs by sulforhodamine B assay. Particulars: U-251, 48 h. It counts as functional. The method in brief:
(§2)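 NCI-60 five-dose screen. Cells were grown in RPMI 1640 with 5% FBS and 2 mM L-glutamine, plated at 5000–40,000 cells/well and incubated 24 h before dosing, with T0 plates TCA-fixed. DMSO stocks were diluted to doses of […] and exposed 48 h at 37 °C, 5% CO2. Cells were fixed with cold TCA (final 10%, 60 min, 4 °C), stained with 0.4% SRB in 1% acetic acid for 10 min, solubilized in 10 mM trizma base and read at 515 nm. GI50 is where 100×(T−T0)/(C−T0)=50.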

Assay [1] is described as follows: Growth inhibition of human HCC2998 cells assessed as cell growth at 10 uM after 48 hrs by sulforhodamine B assay. The settings on record: HCC 2998, 48 h, read-out: Activity. In kind it is functional. The essentials: (§3)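 NCI-60 single-dose screen at 10 µM: cells in RPMI 1640 with 5% FBS, preincubated 24 h, then exposed 48 h at 37 °C. TCA fixation (16% final for suspension cells), SRB staining, absorbance 515 nm. Percent growth relative to time-zero and untreated control plates; negative values indicate cell kill.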

Another assay relates to HL-60(TB). Briefly: Growth inhibition of human HL-60(TB) cells assessed as cell growth at 10 uM after 48 hrs by sulforhodamine B assay. In kind it is functional. The settings on record: HL-60, 48 h, read-out: Activity. The method in brief: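 NCI-60 single-dose screen run at 10 µM on HL-60(TB) suspension cells in RPMI 1640 with 5% FBS and 2 mM L-glutamine. Cells were preincubated for 24 h, with a time-zero plate fixed then. Exposure lasted 48 h at 37 °C. Settled cells were fixed with TCA (16% final), stained with SRB and read at 515 nm. Percent growth is relative to control and T0.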

For the next assay, the system named is HCT-116. Briefly: Growth inhibition of human HCT116 cells after 48 hrs by sulforhodamine B assay. In kind it is functional. The settings on record: HCT-116, 48 h. The method in brief:
(§4)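 NCI-60 screen: cells in RPMI 1640 with 5% FBS and 2 mM glutamine, 5000–40,000 cells/well, preincubated 24 h. Five concentrations (10-fold dilutions; 100 to 0.001 µM) applied for 48 h at 37 °C. TCA fixation, SRB stain, absorbance at 515 nm. Time-zero plates included; GI50 where 100×(T−T0)/(C−T0)=50.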

The subject of the next assay is NCI-H322M. The experiment in a line: Growth inhibition of human NCI-H322M cells assessed as cell growth at 10 uM after 48 hrs by sulforhodamine B assay. It counts as functional. Particulars: read-out: Activity. The essentials:
(§5)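 Single-dose NCI-60 screen: adherent cells in RPMI 1640 with 5% FBS were exposed to 10 µM for 48 h at 37 °C after a 24 h preincubation. They were fixed in situ with cold TCA (10% final), stained with 0.4% SRB in 1% acetic acid, solubilized in 10 mM Tris base, and read at 515 nm. Percent growth was taken relative to time-zero and control plates.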

Another assay relates to HOP-92. Briefly: Growth inhibition of human HOP92 cells after 48 hrs by sulforhodamine B assay. In kind it is functional. Particulars: HOP-92, 48 h. The essentials: as §4
For the next assay, the system named is MCF7. The experiment in a line: Antiproliferative activity against human MCF7 cells by MTT assay. It counts as functional, cell-based. The essentials: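 Cells plated at 8 × 10^3/well (MDA-MB-231) or 10^4/well (MCF7) in 96-well plates. Compounds fed in media with 5% FBS (MDA-MB-231) or 1% FBS (MCF7). MTT read-out of viable cells.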
On the technique in general: Tetrazolium assays rely on reduction of a dye to a coloured formazan, in cell work by metabolically active cells.

The nature of assay [2]: Growth inhibition of human NCI-ADR-RES cells after 48 hrs by sulforhodamine B assay. It counts as functional. The method in brief:
(§6)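 NCI-60 panel cells grown in RPMI 1640 with 5% FBS and 2 mM L-glutamine, seeded at 5000–40,000 cells/well and preincubated 24 h. Five 10-fold dilutions (0.001–100 µM) from DMSO stocks were added for 48 h at 37 °C. Adherent cells were fixed with cold TCA (10% final) for 60 min at 4 °C, stained with 0.4% SRB, and read at 515 nm. GI50 was set where 100×(T−T0)/(C−T0)=50.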

Another assay has as its system A549. The experiment in a line: Growth inhibition of human A549/ATCC cells assessed as cell growth at 10 uM after 48 hrs by sulforhodamine B assay. In kind it is functional. Particulars: A549, 48 h, read-out: Activity. The essentials:
as §3

The test system of another assay is OVCAR-8. Briefly: Growth inhibition of human OVCAR8 cells assessed as cell growth at 10 uM after 48 hrs by sulforhodamine B assay. It counts as functional. The settings on record: OVCAR-8, 48 h, read-out: Activity. The method in brief: as §5
The next assay concerns SR. Briefly: Growth inhibition of human SR cells after 48 hrs by sulforhodamine B assay. In kind it is functional. The method in brief:
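Suspension leukemia line in RPMI 1640 with 5% FBS and 2 mM L-glutamine, NCI-60 five-dose format ([…]), 48 h at 37 °C. Settled cells were fixed with 80% TCA (final 16%), stained with SRB and read at 515 nm. GI50 is where 100×(T−T0)/(C−T0)=50, with T0 measured at dosing.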

The test system of a further assay is NCI-H460. The experiment in a line: Growth inhibition of human NCI-H460 cells assessed as cell growth at 10 uM after 48 hrs by sulforhodamine B assay. In kind it is functional. Particulars: NCI-H460, 48 h, read-out: Activity. The essentials:
as §5

For a further assay, the system named is DU-145. Briefly: Growth inhibition of human DU145 cells after 48 hrs by sulforhodamine B assay. In kind it is functional. The settings on record: DU-145, 48 h. The essentials:
as §4

In the next assay the test system is KM12. Briefly: Growth inhibition of human KM12 cells assessed as cell growth at 10 uM after 48 hrs by sulforhodamine B assay. Particulars: KM12, 48 h, read-out: Activity. In kind it is functional. The method in brief:
as §3

In another assay the test system is PC-3. Briefly: Growth inhibition of human PC3 cells after 48 hrs by sulforhodamine B assay. The settings on record: PC-3, 48 h. In kind it is functional. The method in brief: as §6
The next assay has as its system SNB-19. Briefly: Growth inhibition of human SNB19 cells assessed as cell growth at 10 uM after 48 hrs by sulforhodamine B assay. It counts as functional. The settings on record: SNB-19, 48 h, read-out: Activity. The method in brief:
as §1

The nature of assay [3]: Growth inhibition of human EKVX cells after 48 hrs by sulforhodamine B assay. It counts as functional. The method in brief:
as §4

For the next assay, the system named is ACHN. Briefly: Growth inhibition of human ACHN cells assessed as cell growth at 10 uM after 48 hrs by sulforhodamine B assay. The settings on record: read-out: Activity. In kind it is functional. The essentials:
as §3

The test system of the next assay is HT-29. Briefly: Growth inhibition of human HT-29 cells after 48 hrs by sulforhodamine B assay. It counts as functional. The settings on record: HT-29, 48 h. The essentials: as §4
The subject of another assay is UACC-257. Briefly: Growth inhibition of human UACC257 cells after 48 hrs by sulforhodamine B assay. Particulars: UACC-257, 48 h. In kind it is functional. The essentials:
as §2

For `CC(C)=CCC/C(C)=C/CC/C(C)=C/CC[C@]1(C)CCc2c3c(c(C)c(C)c2O1)OCN(CCCCCCCCO)C3`, the growth at 10 µM in the assay on SNB-75 is 74.3%; in the assay with SK-OV-3 it was 52.9%; in assay [1], -87%; in the assay with HL-60(TB) it was 31%; in the assay with NCI-H322M, 65.3%; with A549, 20.2%. Further, the growth at 10 µM with OVCAR-8 is 72.1%; in the assay with NCI-H460, 9.26%; in the assay with KM12, 15.7%; with SNB-19, 73.6%; with ACHN, 79.6%. For the same molecule, the concentration for 50% growth inhibition (GI50) was found to be 2.61 µM in the assay on U-251; 2.95 µM with HCT-116; 2.17 µM with HOP-92; 5.5 µM in assay [2]; 2.65 µM with SR; 2.98 µM in the assay on DU-145. Further, the concentration for 50% growth inhibition (GI50) was 2.37 µM in the assay on PC-3, 3.04 µM in assay [3], 3.26 µM with HT-29 and 2.96 µM in the assay with UACC-257. This molecule yielded an IC50 in the assay on MCF7 of over 20 µM.
`COc1ccc(CCN2COc3cc(C)c4c(c3C2)CC[C@@](C)(CC/C=C(\C)CC/C=C(\C)CCC=C(C)C)O4)cc1OC`: the growth at 10 µM with SNB-75 was 45.2%; in the assay on SK-OV-3 it was 92.8%; in [1], -87.2%; in the assay on HL-60(TB), 15.4%; with NCI-H322M, 4.19%; in the assay with A549 it was 58.4%. For the same molecule, the growth at 10 µM with OVCAR-8 was -70.7%; in the assay with NCI-H460, -68.2%; in the assay with KM12 it was -82.6%; in the assay on SNB-19, 80.5%; with ACHN it was 75.7%. Further, the GI50 in the assay with U-251 came out at 1.67 µM; with HCT-116, 1.76 µM; with HOP-92, 1.55 µM; in assay [2], 2.02 µM; with SR it was 2.3 µM; in the assay with DU-145, 1.94 µM. Moreover, the GI50 stood at 1.87 µM in the assay on PC-3, 2.69 µM in assay [3], 1.85 µM in the assay with HT-29 and 5.58 µM with UACC-257.
As for `CC(C)=CCC/C(C)=C/CC/C(C)=C/CC[C@]1(C)CCc2c3c(cc(C)c2O1)OCN(C1CCN(Cc2ccccc2)CC1)C3`, the growth at 10 µM in the assay with SNB-75 is 62.5%; with SK-OV-3, 109%; in assay [1], -36.1%; in the assay on HL-60(TB), -18.9%; in the assay on NCI-H322M, 19%; in the assay with A549, 49.6%. The growth at 10 µM with OVCAR-8 was -85.8%; in the assay with NCI-H460, -78.7%; in the assay with KM12, -44%; in the assay on SNB-19 it was 68.2%; in the assay on ACHN, 83.2%. The 50% growth inhibitory concentration (GI50) with U-251 was 1.51 µM; in the assay with HCT-116 it was 0.576 µM; in the assay on HOP-92 it was 0.269 µM; in assay [2], 2.56 µM; in the assay on SR, 0.217 µM; in the assay on DU-145 it was 1.89 µM. The GI50 with PC-3 was determined as 0.581 µM; in assay [3] it was 1.69 µM; in the assay on HT-29 it was 1.84 µM; with UACC-257, 2.24 µM.

A word on the GI50: it is the concentration giving 50% growth inhibition. Read a low GI50 as more potent growth inhibition. A word on the IC50: it is the concentration that inhibits the measured activity by half. High values mean weaker potency in that assay, low ones greater potency in that assay.

The record behind these values is ChEMBL document CHEMBL2380254, “Optimization of tocotrienols as antiproliferative and antimigratory leads” (Eur J Med Chem, 2013).
